{
  "source": "paper PMC10092158",
  "about": "(The British Journal of Dermatology, 2022)",
  "type_in_all_cases": "in vivo, human",
  "key": {"[1]": {"test_system": "participants with mild‐to‐moderate AD", "how_it_was_run": "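Adults and children with mild-to-moderate AD (IGA 2–3, 2–20% BSA, EASI 3–21) were randomized equally to eight arms for 6 weeks. QD arms were vehicle, 0·1% (1 mg g–1), 0·3%, 1·0% or 3·0% cream; BID arms were vehicle, 0·3% or 1%. Application was to all affected areas except hair-bearing scalp. Read-outs were POEM at weeks 1, 2 and 6 and weekly PP-NRS averages, analysed by ANCOVA or MMRM.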"}, "[2]": {"test_system": "participants with mild‐to‐moderate AD", "experiment": "Phase IIb study: safety and tolerability", "how_it_was_run": "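Safety data came from randomized participants treated for 6 weeks with vehicle or cream (QD 0·1–3·0%, or BID 0·3%/1%). Measures were treatment-emergent adverse events coded by System Organ Class, discontinuations due to TEAEs, vital signs, laboratory tests (haematology, creatine kinase, liver function) and ECGs. All were summarized descriptively.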"}, "[3]": {"experiment": "Phase IIb study: plasma concentrations of brepocitinib", "settings": "topical cream, all dose groups; lower limit of quantification 0·200 ng mL^–1", "how_it_was_run": "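Blood was drawn pre-dose at baseline and at weeks 1, 2, 3, 4 and 6, each at the same interval after application, during 6 weeks of topical cream given QD (0·1–3·0%) or BID (0·3%, 1%). Plasma brepocitinib was quantified against an LLOQ of 0·200 ng mL–1 and summarized as median concentration per dose group.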"}},
  "note": "“Also recorded” adds a separate entry of the source.",
  "data": [
    {"compound": "Cn1cc(Nc2nccc(N3C[C@H]4CC[C@@H](C3)N4C(=O)[C@@H]3CC3(F)F)n2)cn1", "note": "[brepocitinib]", "values": [
      {"measurement": "Percentage change from baseline in EASI score compared with respective vehicle", "setting": "[1]; 1% QD, 3% QD and 1% BID groups, week 1 and all subsequent time points", "value": "significantly greater percentage changes from baseline in EASI score"},
      {"measurement": "Onset of clinically relevant reductions in pruritus", "setting": "[1]; 24 h after the first administration", "value": "as early as day 2"},
      {"measurement": "Change from baseline in POEM at week 6 vs. vehicle", "setting": "[1]; all brepocitinib groups", "value": "significantly different from vehicle"},
      {"measurement": "Discontinued from study due to TEAE, participants", "setting": "[2]; 0·1% QD (N = 37)", "value": "2 (5·4) n (%)"},
      {"measurement": "Nasopharyngitis (TEAE), participants", "setting": "[2]; 0·1% QD (N = 37)", "value": "2 (5·4) n (%)"},
      {"measurement": "Severe TEAEs, participants", "setting": "[2]; 0·1% QD (N = 37)", "value": "0 n (%)"},
      {"measurement": "TEAEs, all causalities, participants", "setting": "[2]; 0·1% QD (N = 37)", "value": "17 (45·9) n (%)"},
      {"measurement": "Treatment‐emergent SAEs, participants", "setting": "[2]; 0·1% QD (N = 37)", "value": "0 n (%)"},
      {"measurement": "Worsening of AD (TEAE), participants", "setting": "[2]; 0·1% QD (N = 37)", "value": "3 (8·1) n (%)"},
      {"measurement": "Cases of creatine kinase elevation (≥ 2–3× the upper limit of normal)", "setting": "[2]; 0·1% QD and 0·3% QD groups, not deemed treatment‐related", "value": "one participant each"},
      {"measurement": "Discontinued from study due to TEAE, participants", "setting": "[2]; 0·3% BID (N = 36)", "value": "1 (2·8) n (%)"},
      {"measurement": "Nasopharyngitis (TEAE), participants", "setting": "[2]; 0·3% BID (N = 36)", "value": "2 (5·6) n (%)"},
      {"measurement": "Severe TEAEs, participants", "setting": "[2]; 0·3% BID (N = 36)", "value": "1 (2·8) n (%)"},
      {"measurement": "TEAEs, all causalities, participants", "setting": "[2]; 0·3% BID (N = 36)", "value": "9 (25·0) n (%)"},
      {"measurement": "Treatment‐emergent SAEs, participants", "setting": "[2]; 0·3% BID (N = 36)", "value": "0 n (%)"},
      {"measurement": "Worsening of AD (TEAE), participants", "setting": "[2]; 0·3% BID (N = 36)", "value": "0 n (%)"},
      {"measurement": "Discontinued from study due to TEAE, participants", "setting": "[2]; 0·3% QD (N = 36)", "value": "1 (2·8) n (%)"},
      {"measurement": "Nasopharyngitis (TEAE), participants", "setting": "[2]; 0·3% QD (N = 36)", "value": "2 (5·6) n (%)"},
      {"measurement": "Severe TEAEs, participants", "setting": "[2]; 0·3% QD (N = 36)", "value": "0 n (%)"},
      {"measurement": "TEAEs, all causalities, participants", "setting": "[2]; 0·3% QD (N = 36)", "value": "11 (30·6) n (%)"},
      {"measurement": "Treatment‐emergent SAEs, participants", "setting": "[2]; 0·3% QD (N = 36)", "value": "0 n (%)"},
      {"measurement": "Worsening of AD (TEAE), participants", "setting": "[2]; 0·3% QD (N = 36)", "value": "1 (2·8) n (%)"},
      {"measurement": "Discontinued from study due to TEAE, participants", "setting": "[2]; 1.0% QD (N = 37)", "value": "2 (5·4) n (%)"},
      {"measurement": "Nasopharyngitis (TEAE), participants", "setting": "[2]; 1.0% QD (N = 37)", "value": "3 (8·1) n (%)"},
      {"measurement": "Severe TEAEs, participants", "setting": "[2]; 1.0% QD (N = 37)", "value": "0 n (%)"},
      {"measurement": "TEAEs, all causalities, participants", "setting": "[2]; 1.0% QD (N = 37)", "value": "12 (32·4) n (%)"},
      {"measurement": "Treatment‐emergent SAEs, participants", "setting": "[2]; 1.0% QD (N = 37)", "value": "0 n (%)"},
      {"measurement": "Worsening of AD (TEAE), participants", "setting": "[2]; 1.0% QD (N = 37)", "value": "0 n (%)"},
      {"measurement": "Discontinued from study due to TEAE, participants", "setting": "[2]; 1·0% BID (N = 37)", "value": "0 n (%)"},
      {"measurement": "Nasopharyngitis (TEAE), participants", "setting": "[2]; 1·0% BID (N = 37)", "value": "2 (5·4) n (%)"},
      {"measurement": "Severe TEAEs, participants", "setting": "[2]; 1·0% BID (N = 37)", "value": "0 n (%)"},
      {"measurement": "TEAEs, all causalities, participants", "setting": "[2]; 1·0% BID (N = 37)", "value": "14 (37·8) n (%)"},
      {"measurement": "Treatment‐emergent SAEs, participants", "setting": "[2]; 1·0% BID (N = 37)", "value": "0 n (%)"},
      {"measurement": "Worsening of AD (TEAE), participants", "setting": "[2]; 1·0% BID (N = 37)", "value": "2 (5·4) n (%)"},
      {"measurement": "Discontinued from study due to TEAE, participants", "setting": "[2]; 3·0% QD (N = 36)", "value": "2 (5·6) n (%)"},
      {"measurement": "Nasopharyngitis (TEAE), participants", "setting": "[2]; 3·0% QD (N = 36)", "value": "4 (11·1) n (%)"},
      {"measurement": "Severe TEAEs, participants", "setting": "[2]; 3·0% QD (N = 36)", "value": "0 n (%)"},
      {"measurement": "TEAEs, all causalities, participants", "setting": "[2]; 3·0% QD (N = 36)", "value": "10 (27·8) n (%)"},
      {"measurement": "Treatment‐emergent SAEs, participants", "setting": "[2]; 3·0% QD (N = 36)", "value": "0 n (%)"},
      {"measurement": "Worsening of AD (TEAE), participants", "setting": "[2]; 3·0% QD (N = 36)", "value": "1 (2·8) n (%)"},
      {"measurement": "Discontinuations due to TEAEs in SOC skin and subcutaneous tissue disorders", "setting": "[2]; all brepocitinib groups together", "value": 4, "unit": "n"},
      {"measurement": "Trends in haemoglobin, platelet, lymphocyte or neutrophil counts or creatine kinase levels", "setting": "[2]; all groups", "value": "no clinically significant trends"},
      {"measurement": "Serious AEs or deaths", "setting": "[2]; all groups, 6 weeks treatment", "value": "no serious AEs or deaths; also recorded: no serious TEAEs or deaths"},
      {"measurement": "Plasma brepocitinib concentrations", "setting": "[3]", "value": "low and highly variable"}
    ]}
  ]
}
